Measured values as given in ChEMBL document CHEMBL1142985, “Antineoplastic agents. 550. Synthesis of 10b(s)-epipancratistatin from (+)-narciclasine” (2007).
Values after ≈ are worked out from the molar mass of the structure shown.

Assays:
Assay type in all cases: functional
NCI-H460 = test: Growth inhibition of human NCI-H460 cells after 48 hrs; details: NCI-H460, 48 h
In short: (§1)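 NCI sulforhodamine B assay. Cells in 5% fetal bovine serum/RPMI1640 seeded, grown 24 h, then exposed to serial compound dilutions for 48 h. Fixed with trichloroacetic acid, stained with sulforhodamine B, optical density read on a plate reader. GI50 taken as the concentration causing a 50% reduction in net protein increase.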

DU-145 = test: Growth inhibition of human DU145 cells after 48 hrs; details: DU-145, 48 h; in short: as §1
KM-20L2 = test: Growth inhibition of human KM20L2 cells after 48 hrs; details: KM-20L2, 48 h; in short: as §1
BXPC-3 = test: Growth inhibition of human BXPC3 cells after 48 hrs; details: BXPC-3, 48 h; in short: as §1
MCF7 = test: Growth inhibition of human MCF7 cells after 48 hrs; details: MCF7, 48 h; in short: as §1
P388 = test: Growth inhibition of murine P388 cells after 48 hrs; details: Mus musculus, P388, 48 h; read-out: ED50 (the source's name)
In short: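 Mouse leukemia P388 cells held 24 h in 10% horse serum/Fisher medium, then incubated 48 h with serial compound dilutions. Cell numbers counted on a Coulter particle counter; ED50 taken as the concentration giving 50% growth inhibition.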

SF-268 = test: Growth inhibition of human SF268 cells after 48 hrs; details: SF-268, 48 h; in short: as §1

SMILES	GI50 (NCI-H460) [mg/L]	GI50 (DU-145) [mg/L]	GI50 (KM-20L2) [mg/L]	GI50 (BXPC-3) [mg/L]	GI50 (MCF7) [mg/L]	EC50 (P388) [mg/L]	GI50 (SF-268) [mg/L]
CC(=O)O[C@@H]1[C@@H](OC(C)=O)[C@H](O)[C@@]2(O)c3cc4c(c(O)c3C(=O)N[C@H]2[C@@H]1OC(C)=O)OCO4	> 10	> 10	> 10	> 10	> 10	> 10	> 10
CC(=O)O[C@H]1[C@@H](OC(C)=O)[C@@H]2NC(=O)c3c(cc4c(c3O)OCO4)[C@@]23OC(=S)O[C@H]3[C@@H]1OC(C)=O	> 1	> 1	> 1	> 1	> 1	> 1	> 1
CC(=O)O[C@@H]1[C@@H](OC(C)=O)[C@H](OC(C)=O)[C@H]2c3cc4c(c(O)c3C(=O)N[C@H]2[C@@H]1OC(C)=O)OCO4	1.3 (≈ 2.63 µM)	1.4 (≈ 2.84 µM)	1.8 (≈ 3.65 µM)	1.8 (≈ 3.65 µM)	2 (≈ 4.05 µM)	0.2 (≈ 0.405 µM)	3 (≈ 6.08 µM)
O=C1N[C@H]2[C@H](O)[C@H](O)[C@@H](O)[C@H](O)[C@H]2c2cc3c(c(O)c21)OCO3	0.23 (≈ 0.707 µM)	0.21 (≈ 0.646 µM)	0.31 (≈ 0.953 µM)	0.32 (≈ 0.984 µM)	0.27 (≈ 0.83 µM)	0.14 (≈ 0.43 µM)	0.26 (≈ 0.799 µM)
CC(=O)O[C@@H]1[C@@H](OC(C)=O)[C@H](O)[C@H]2c3cc4c(c(O)c3C(=O)N[C@H]2[C@@H]1OC(C)=O)OCO4	> 1	> 1	> 1	> 1	> 1	> 1	> 1
COC(=O)C(=O)Oc1c2c(cc3c1C(=O)N(C(=O)C(=O)OC)[C@H]1[C@H](OC(C)=O)[C@H](OC(C)=O)[C@@H](OC(C)=O)[C@H](OC(C)=O)[C@@]31OC(=O)C(=O)OC)OCO2	> 10	> 10	> 10	> 10	> 10	> 10	> 10
CC(=O)Oc1c2c(cc3c1C(=O)N[C@H]1[C@H](OC(C)=O)[C@H](OC(C)=O)[C@@H](OC(C)=O)[C@H](O)[C@@]31O)OCO2	> 10	4.3 (≈ 8.44 µM)	3.6 (≈ 7.07 µM)	14.4 (≈ 28.3 µM)	5.2 (≈ 10.2 µM)	1.7 (≈ 3.34 µM)	9.9 (≈ 19.4 µM)
CC(=O)Oc1c2c(cc3c1C(=O)N[C@H]1[C@H](OC(C)=O)[C@H](OC(C)=O)[C@@H](OC(C)=O)[C@H](OC(C)=O)[C@@]31O)OCO2	> 10	> 10	> 10	> 10	> 10	8.9 (≈ 16.1 µM)	> 10
CC(=O)O[C@@H]1[C@H](OC(C)=O)[C@@H](OC(C)=O)C=C2c3cc4c(c(O)c3C(=O)N[C@H]21)OCO4	0.033 (≈ 0.0761 µM)	0.028 (≈ 0.0646 µM)	0.051 (≈ 0.118 µM)	0.011 (≈ 0.0254 µM)	0.06 (≈ 0.138 µM)	0.013 (≈ 0.03 µM)	0.16 (≈ 0.369 µM)
CC(=O)O[C@H]1[C@@H](OC(C)=O)[C@@H]2NC(=O)c3c(cc4c(c3O)OCO4)[C@@]23OC(=O)O[C@H]3[C@@H]1OC(C)=O	2.9 (≈ 5.88 µM)	1.5 (≈ 3.04 µM)	2.8 (≈ 5.68 µM)	3.1 (≈ 6.28 µM)	4.9 (≈ 9.93 µM)	1.5 (≈ 3.04 µM)	7.5 (≈ 15.2 µM)
CC(=O)Oc1c2c(cc3c1C(=O)N[C@@H]1C3=C[C@H](OC(C)=O)[C@@H](OC(C)=O)[C@H]1OC(C)=O)OCO2	0.28 (≈ 0.589 µM)	0.023 (≈ 0.0484 µM)	0.043 (≈ 0.0904 µM)	0.16 (≈ 0.337 µM)	0.088 (≈ 0.185 µM)	0.027 (≈ 0.0568 µM)	0.055 (≈ 0.116 µM)
O=C1N[C@@H]2C(=C[C@H](O)[C@@H](O)[C@H]2O)c2cc3c(c(O)c21)OCO3 [NARCICLASINE]	0.0084 (≈ 0.0273 µM)	0.0032 (≈ 0.0104 µM)	0.0032 (≈ 0.0104 µM)	0.0035 (≈ 0.0114 µM)	0.0032 (≈ 0.0104 µM)	0.0012 (≈ 0.00391 µM)	0.0031 (≈ 0.0101 µM)
O=C1N[C@H]2[C@H](O)[C@H](O)[C@@H](O)[C@H](O)[C@@H]2c2cc3c(c(O)c21)OCO3 [PANCRATISTATIN]	0.032 (≈ 0.0984 µM)	0.015 (≈ 0.0461 µM)	0.025 (≈ 0.0769 µM)	0.02 (≈ 0.0615 µM)	0.023 (≈ 0.0707 µM)	0.017 (≈ 0.0523 µM)	0.014 (≈ 0.043 µM)
